According to ChEMBL document CHEMBL1123250, “Chloroalanyl antibiotic peptides: antagonism of their antimicrobial effects by L-alanine and L-alanyl peptides in gram-negative bacteria” (1986):
In brackets after ≈: the same amount, converted by molar mass.

Tests used:
Type in all cases: functional
Shigella flexneri = assay: Compound was tested for antibacterial activity against Shigella flexneri
Method in brief: (§1)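 Agar dilution MIC on defined peptide susceptibility agar. Inoculum made by growing overnight in liquid peptide susceptibility medium, then diluting to about 1 × 10^7 cfu/mL. Applied by Steers replicator to plates carrying serial 2-fold peptide dilutions. Incubated overnight at 37 °C. MIC = lowest concentration allowing growth of fewer than 10 colonies after 16-18 h.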

Proteus mirabilis = assay: Compound was tested for antibacterial activity against Proteus mirabilis; method in brief: as §1
Streptococcus pyogenes = assay: Compound was tested for antibacterial activity against Streptococcus pyogenes
Method in brief: (§2)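 Inoculum made from colonies grown overnight on chocolate or blood agar, resuspended in liquid medium to 10' cfu/mL. Applied by Steers replicator to serial 2-fold peptide dilutions. Incubated overnight at 37 °C under 7% CO2. MIC = lowest concentration giving fewer than 10 colonies at 16-18 h.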

Staphylococcus aureus = assay: Compound was tested for antibacterial activity against Staphylococcus aureus; method in brief: as §1
Streptococcus agalactiae = assay: Compound was tested for antibacterial activity against Streptococcus agalactiae; method in brief: as §2
Haemophilus influenzae = assay: Compound was tested for antibacterial activity against Hemophilus influenzae; method in brief: as §2
Escherichia coli = assay: Compound was tested for antibacterial activity against Escherichia coli; method in brief: as §1
Enterococcus faecalis = assay: Compound was tested for antibacterial activity against Streptococcus faecalis; method in brief: as §1
[1] = tested on: Staphylococcus epidermidis; assay: Compound was tested for antibacterial activity against Staphylococcus epidermidis; method in brief: as §1
Morganella morganii = assay: Compound was tested for antibacterial activity against Morganella morganii; method in brief: as §1
Enterobacter cloacae = assay: Compound was tested for antibacterial activity against Enterobacter cloacae; method in brief: as §1

Row | SMILES | MIC (Shigella flexneri) [µg/mL] | MIC (Proteus mirabilis) [µg/mL] | MIC (Streptococcus pyogenes) [µg/mL] | MIC (Staphylococcus aureus) [µg/mL] | MIC (Streptococcus agalactiae) [µg/mL] | MIC (Haemophilus influenzae) [µg/mL] | MIC (Escherichia coli) [µg/mL] | MIC (Enterococcus faecalis) [µg/mL] | MIC [1] [µg/mL] | MIC (Morganella morganii) [µg/mL] | MIC (Enterobacter cloacae) [µg/mL]
1 | NC(=O)CC[C@H](N)C(=O)N[C@@H](CCl)C(=O)O | > 100 | > 100 | < 0.1 | 0.05 (≈ 0.199 µM) | 0.78 (≈ 3.1 µM) | > 100 | 1.56 (≈ 6.2 µM) | 0.78 (≈ 3.1 µM) | 0.05 (≈ 0.199 µM) | – | –
2 | CN[C@@H](C)C(=O)N[C@@H](CCl)C(=O)O | 100 (≈ 479 µM) | > 100 | – | 0.39 (≈ 1.87 µM) | 6.25 (≈ 30 µM) | 12.5 (≈ 59.9 µM) | 6.25 (≈ 30 µM) | 100 (≈ 479 µM) | 3.12 (≈ 15 µM) | – | –
3 | N[C@@H](Cc1ccccc1)C(=O)N[C@@H](CCl)C(=O)O | 100 (≈ 369 µM) | 100 (≈ 369 µM) | < 0.1 | 0.05 (≈ 0.185 µM) | 6.25 (≈ 23.1 µM) | 12.5 (≈ 46.2 µM) | 25 (≈ 92.3 µM) | 0.39 (≈ 1.44 µM) | 0.05 (≈ 0.185 µM) | – | –
4 | CC(C)[C@H](N)C(=O)N[C@@H](C)C(=O)N[C@@H](CCl)C(=O)O | > 100 | – | 0.1 (≈ 0.34 µM) | 0.05 (≈ 0.17 µM) | 3.12 (≈ 10.6 µM) | > 100 | > 100 | > 100 | 0.025 (≈ 0.0851 µM) | – | –
5 | N[C@@H](CCl)C(=O)N[C@@H](CCl)C(=O)N[C@@H](CCl)C(=O)O | 6.25 (≈ 18.7 µM) | – | 0.39 (≈ 1.17 µM) | 0.2 (≈ 0.598 µM) | 0.78 (≈ 2.33 µM) | 6.25 (≈ 18.7 µM) | 25 (≈ 74.7 µM) | < 0.1 | 0.1 (≈ 0.299 µM) | – | –
6 | NCCC(=O)N[C@@H](CCl)C(=O)O | > 100 | > 100 | – | 0.78 (≈ 4.01 µM) | > 100 | > 100 | > 100 | > 100 | 6.25 (≈ 32.1 µM) | – | –
7 | CSCC[C@H](N)C(=O)N[C@@H](CCl)C(=O)O | – | 50 (≈ 196 µM) | 1.56 (≈ 6.12 µM) | – | – | – | – | – | – | 50 (≈ 196 µM) | –
8 | CCC[C@H](N)C(=O)N[C@@H](CCl)C(=O)O | – | – | – | 0.25 (≈ 1.12 µM) | – | – | – | – | – | – | –
9 | O=C(O)[C@H](CCl)NC(=O)[C@@H]1CCCN1 | > 100 | > 100 | 6.25 (≈ 28.3 µM) | 0.39 (≈ 1.77 µM) | 12.5 (≈ 56.6 µM) | 25 (≈ 113 µM) | 6.25 (≈ 28.3 µM) | < 0.1 | 1.56 (≈ 7.07 µM) | – | –

The remaining lines, values ahead:

Row | MIC (Shigella flexneri) [µg/mL] | MIC (Proteus mirabilis) [µg/mL] | MIC (Streptococcus pyogenes) [µg/mL] | MIC (Staphylococcus aureus) [µg/mL] | MIC (Streptococcus agalactiae) [µg/mL] | MIC (Haemophilus influenzae) [µg/mL] | MIC (Escherichia coli) [µg/mL] | MIC (Enterococcus faecalis) [µg/mL] | MIC [1] [µg/mL] | MIC (Morganella morganii) [µg/mL] | MIC (Enterobacter cloacae) [µg/mL] | SMILES
10 | 1.56 (≈ 8.64 µM) | > 100 | 0.05 (≈ 0.277 µM) | 0.025 (≈ 0.138 µM) | 0.39 (≈ 2.16 µM) | 0.2 (≈ 1.11 µM) | 3.12 (≈ 17.3 µM) | > 100 | 0.05 (≈ 0.277 µM) | > 100 | 1.56 (≈ 8.64 µM) | NCC(=O)N[C@@H](CCl)C(=O)O
11 | 1.56 (≈ 7.48 µM) | > 100 | 12.5 (≈ 59.9 µM) | 0.025 (≈ 0.12 µM) | < 0.1 | < 0.1 | 1.56 (≈ 7.48 µM) | 6.25 (≈ 30 µM) | 0.025 (≈ 0.12 µM) | 50 (≈ 240 µM) | 25 (≈ 120 µM) | CC[C@H](N)C(=O)N[C@@H](CCl)C(=O)O
12 | 25 (≈ 106 µM) | 12.5 (≈ 52.8 µM) | < 0.1 | 0.025 (≈ 0.106 µM) | 3.12 (≈ 13.2 µM) | 6.25 (≈ 26.4 µM) | 3.12 (≈ 13.2 µM) | < 0.1 | 0.05 (≈ 0.211 µM) | – | – | CC[C@H](C)[C@H](N)C(=O)N[C@@H](CCl)C(=O)O
13 | 50 (≈ 211 µM) | 25 (≈ 106 µM) | < 0.1 | 0.025 (≈ 0.106 µM) | 1.56 (≈ 6.59 µM) | 6.25 (≈ 26.4 µM) | 3.12 (≈ 13.2 µM) | < 0.1 | 0.0125 (≈ 0.0528 µM) | – | – | CC(C)C[C@H](N)C(=O)N[C@@H](CCl)C(=O)O
14 | > 100 | – | 0.2 (≈ 0.753 µM) | 0.025 (≈ 0.0941 µM) | 12.5 (≈ 47 µM) | > 100 | > 100 | > 100 | 0.025 (≈ 0.0941 µM) | – | – | C[C@H](N)C(=O)N[C@@H](C)C(=O)N[C@@H](CCl)C(=O)O
15 | 12.5 (≈ 34.7 µM) | > 100 | 6.25 (≈ 17.3 µM) | 0.025 (≈ 0.0694 µM) | < 0.1 | 0.39 (≈ 1.08 µM) | 1.56 (≈ 4.33 µM) | 0.05 (≈ 0.139 µM) | 0.0125 (≈ 0.0347 µM) | > 100 | > 100 | CSCC[C@H](N)C(=O)N[C@@H](CCl)C(=O)N[C@@H](CCl)C(=O)O
16 | > 100 | 100 (≈ 449 µM) | < 0.1 | 0.025 (≈ 0.112 µM) | 1.56 (≈ 7.01 µM) | 12.5 (≈ 56.1 µM) | 1.56 (≈ 7.01 µM) | < 0.1 | < 0.0125 | – | – | CC(C)[C@H](N)C(=O)N[C@@H](CCl)C(=O)O
